The text below walks through data of ChEMBL document CHEMBL2390901, “Synthesis and biological evaluation of N-(4-hydroxy-3-mercaptonaphthalen-1-yl)amides as inhibitors of angiogenesis and tumor growth” (Eur J Med Chem, 2013).

For assay [1], the system named is Aorta. As to the kind of experiment: Antiangiogenic activity in Sprague-Dawley rat aortic rings assessed as reduction of microvessel outgrowth after 6 days by matrigel assay. Format: functional, tissue-based. The method in brief:
(§1)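 Aortas from 8–10-week-old male Sprague Dawley rats cleaned of fibroadipose tissue, cut into 1-mm rings, embedded between two Matrigel layers. Compound or vehicle (0.5 % DMSO) added every other day for 6 days; imaged day 7 (×200). Sprouting area quantified as pixels versus vehicle; mean ± SD, three independent experiments.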

The test system of another assay is MDA-MB-231. As to the kind of experiment: Antiproliferative activity against human MDA-MB-231 cells after 48 hrs by MTT assay. To be noted: MDA-MB-231, 48 h. In kind it is functional, cell-based. The method, boiled down: (§2)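 Cells kept in RPMI 1640 with 10 % FBS at 37 °C, 5 % CO2. Seeded 5,000/well, allowed 4 h, then exposed to serial dilutions for 48 h. MTT added for the last 4 h; formazan dissolved in DMSO, absorbance at 570 nm.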
Background: Tetrazolium dyes change colour on reduction, which living cells bring about.

Another assay relates to K562. As to the kind of experiment: Antiproliferative activity against human K562 cells after 48 hrs by MTT assay. In kind it is functional, cell-based. To be noted: K562, 48 h. The method in brief: as §2
The test system of assay [2] is HUVEC. As to the kind of experiment: Antiangiogenic activity in HUVEC assessed as inhibition of tube formation at 50 uM after 6 hrs by matrigel assay. Format: functional. The note with it: Homo sapiens. The method in brief: (§3)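 HUVECs seeded at 40,000 cells/well on Matrigel (gelled 30 min, 37 °C) in M199 with 5 % FBS plus compound or vehicle (0.5 % DMSO); 6 h at 37 °C, 5 % CO2. Tubes photographed by phase-contrast (×200); tube area measured as pixels and compared with vehicle. Mean ± SD of three independent experiments.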

Assay [3] relates to Aorta. As to the kind of experiment: Antiangiogenic activity in Sprague-Dawley rat aortic rings assessed as inhibition of microvessel outgrowth at 1 uM after 6 days by matrigel assay. In kind it is functional. To be noted: 144 h. The method, boiled down: as §1
The subject of assay [4] is Aorta. In words: Antiangiogenic activity in Sprague-Dawley rat aortic rings assessed as inhibition of microvessel outgrowth at 50 uM after 6 days by matrigel assay. In kind it is functional. The note with it: for inhibition at 50 µM: 144 h. The method, boiled down: as §1
Assay [5] addresses ALK tyrosine kinase receptor (Homo sapiens) (UniProt Q9UM73). In words: Inhibition of ALK (unknown origin) at 10 uM after 30 mins by fluorescence assay. The method in brief:
(§4)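 Single 10 μM test. Enzyme preincubated with compound in Hepes/Tris pH 7.4, EGTA/Tris, MgCl2, DTT, 0.008 % Tween 20. Substrate peptide and ATP added; 30 min at room temperature. Stopped with EDTA; europium-labelled anti-phospho PT66 antibody added, TR-FRET read after 60 min. Percent inhibition versus control enzyme activity; no-enzyme basal control; duplicate.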

The test system of the next assay is PC-3. In words: Antiproliferative activity against human PC3 cells after 48 hrs by MTT assay. In kind it is functional, cell-based. The note with it: PC-3, 48 h. The method, boiled down: as §2
For the next assay, the system named is MCF7. In words: Antiproliferative activity against human MCF7 cells after 48 hrs by MTT assay. In kind it is functional, cell-based. The note with it: MCF7, 48 h. The method in brief:
as §2

Another assay relates to A549. As to the kind of experiment: Antiproliferative activity against human A549 cells after 48 hrs by MTT assay. The note with it: A549, 48 h. Format: functional, cell-based. The method, boiled down: as §2
The target of assay [6] is RAC-alpha serine/threonine-protein kinase (Homo sapiens) (UniProt P31749). As to the kind of experiment: Inhibition of AKT1 (unknown origin) at 10 uM after 30 mins by fluorescence assay. The method in brief:
as §4

The subject of the next assay is HCT-116. As to the kind of experiment: Antiproliferative activity against human HCT116 cells after 48 hrs by MTT assay. In kind it is functional, cell-based. To be noted: HCT-116, 48 h. The method in brief:
as §2

In assay [7] the target is Vascular endothelial growth factor receptor 2 (Homo sapiens) (UniProt P35968). As to the kind of experiment: Inhibition of VEGFR2 (unknown origin) at 10 uM after 30 mins by fluorescence assay.
Sequence of Vascular endothelial growth factor receptor 2 (Homo sapiens) (P35968 whole entry): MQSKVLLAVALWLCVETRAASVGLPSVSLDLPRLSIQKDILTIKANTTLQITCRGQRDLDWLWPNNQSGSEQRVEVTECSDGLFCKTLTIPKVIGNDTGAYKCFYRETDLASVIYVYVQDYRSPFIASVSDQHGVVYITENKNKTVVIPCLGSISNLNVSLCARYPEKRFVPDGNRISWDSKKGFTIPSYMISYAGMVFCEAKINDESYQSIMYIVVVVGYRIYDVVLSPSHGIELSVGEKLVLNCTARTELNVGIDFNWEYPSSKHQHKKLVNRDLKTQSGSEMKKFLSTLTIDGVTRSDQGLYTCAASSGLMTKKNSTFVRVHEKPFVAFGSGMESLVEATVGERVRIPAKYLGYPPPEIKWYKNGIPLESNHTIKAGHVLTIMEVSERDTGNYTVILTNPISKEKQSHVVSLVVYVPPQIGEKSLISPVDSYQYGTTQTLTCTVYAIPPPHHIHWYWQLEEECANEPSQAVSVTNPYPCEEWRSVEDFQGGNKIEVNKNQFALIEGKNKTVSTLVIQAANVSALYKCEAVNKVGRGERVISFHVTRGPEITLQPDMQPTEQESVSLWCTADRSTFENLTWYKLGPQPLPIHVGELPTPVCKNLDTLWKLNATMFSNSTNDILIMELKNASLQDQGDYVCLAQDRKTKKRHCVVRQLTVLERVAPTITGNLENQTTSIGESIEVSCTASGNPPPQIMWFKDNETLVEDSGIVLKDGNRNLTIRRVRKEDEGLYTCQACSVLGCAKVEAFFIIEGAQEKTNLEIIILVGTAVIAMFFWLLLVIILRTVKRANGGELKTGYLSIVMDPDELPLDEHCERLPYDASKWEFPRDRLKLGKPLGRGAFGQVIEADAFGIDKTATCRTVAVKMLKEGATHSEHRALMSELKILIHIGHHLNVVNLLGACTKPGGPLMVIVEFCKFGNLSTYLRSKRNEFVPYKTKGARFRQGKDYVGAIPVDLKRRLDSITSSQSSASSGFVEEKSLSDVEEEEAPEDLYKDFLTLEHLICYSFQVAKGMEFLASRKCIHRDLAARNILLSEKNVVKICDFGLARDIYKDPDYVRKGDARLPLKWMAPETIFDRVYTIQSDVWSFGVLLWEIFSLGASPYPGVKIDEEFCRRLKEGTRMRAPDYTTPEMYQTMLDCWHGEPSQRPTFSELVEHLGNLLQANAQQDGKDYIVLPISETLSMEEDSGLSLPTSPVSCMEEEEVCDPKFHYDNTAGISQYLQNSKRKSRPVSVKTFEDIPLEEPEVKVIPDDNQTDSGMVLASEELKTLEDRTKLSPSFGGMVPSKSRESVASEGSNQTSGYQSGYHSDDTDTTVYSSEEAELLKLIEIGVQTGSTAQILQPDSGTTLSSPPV
Assay [8] relates to HUVEC. As to the kind of experiment: Antiangiogenic activity in HUVEC assessed as inhibition of tube formation at 10 uM after 6 hrs by matrigel assay. Format: functional. The note with it: Homo sapiens. The method in brief: as §3
In assay [9] the test system is HUVEC. In words: Antiproliferative activity against human HUVEC cells after 48 hrs by MTT assay. Format: functional, cell-based. The method, boiled down:
as §2

The target in assay [10] is Platelet-derived growth factor receptor beta (Homo sapiens) (UniProt P09619). In words: Inhibition of PDGFR-beta (unknown origin) at 10 uM after 30 mins by fluorescence assay.
Sequence of Platelet-derived growth factor receptor beta (Homo sapiens) (P09619 whole entry): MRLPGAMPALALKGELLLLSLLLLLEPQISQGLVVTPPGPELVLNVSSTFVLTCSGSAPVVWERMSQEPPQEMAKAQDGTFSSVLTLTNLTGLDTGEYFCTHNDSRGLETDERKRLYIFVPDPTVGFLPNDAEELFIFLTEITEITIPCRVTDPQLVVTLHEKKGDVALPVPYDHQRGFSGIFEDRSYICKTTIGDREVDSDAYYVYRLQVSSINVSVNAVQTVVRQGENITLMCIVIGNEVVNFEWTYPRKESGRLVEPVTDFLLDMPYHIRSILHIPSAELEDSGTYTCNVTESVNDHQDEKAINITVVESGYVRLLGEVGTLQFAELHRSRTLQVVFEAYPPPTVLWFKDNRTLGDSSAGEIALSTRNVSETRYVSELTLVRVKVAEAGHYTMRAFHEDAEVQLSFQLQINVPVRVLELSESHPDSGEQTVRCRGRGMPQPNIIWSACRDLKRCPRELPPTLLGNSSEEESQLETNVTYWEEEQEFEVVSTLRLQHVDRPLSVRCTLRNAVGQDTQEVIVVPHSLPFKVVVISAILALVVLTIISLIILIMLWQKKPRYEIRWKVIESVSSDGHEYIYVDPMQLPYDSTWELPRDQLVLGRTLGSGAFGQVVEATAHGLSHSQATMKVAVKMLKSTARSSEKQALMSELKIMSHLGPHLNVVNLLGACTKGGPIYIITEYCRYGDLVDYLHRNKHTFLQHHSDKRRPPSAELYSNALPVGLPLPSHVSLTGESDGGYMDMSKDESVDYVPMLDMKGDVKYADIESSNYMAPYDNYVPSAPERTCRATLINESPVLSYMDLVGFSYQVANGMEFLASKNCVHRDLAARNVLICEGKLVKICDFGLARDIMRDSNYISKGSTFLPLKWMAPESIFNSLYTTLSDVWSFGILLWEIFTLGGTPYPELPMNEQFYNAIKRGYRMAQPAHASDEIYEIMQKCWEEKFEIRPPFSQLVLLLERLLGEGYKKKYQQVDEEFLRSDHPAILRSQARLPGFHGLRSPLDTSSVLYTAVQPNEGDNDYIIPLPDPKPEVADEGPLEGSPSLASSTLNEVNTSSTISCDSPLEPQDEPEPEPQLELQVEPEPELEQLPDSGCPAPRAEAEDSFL
Assay [11] concerns Aorta. In words: Antiangiogenic activity in Sprague-Dawley rat aortic rings assessed as inhibition of microvessel outgrowth at 10 uM after 6 days by matrigel assay. Format: functional. To be noted: 144 h. The method, boiled down:
as §1

pIC50: −log10 of the molar value. The source made the active and inactive calls. No cut-off for these calls is given here.

Sequence of RAC-alpha serine/threonine-protein kinase (Homo sapiens) (P31749 whole entry): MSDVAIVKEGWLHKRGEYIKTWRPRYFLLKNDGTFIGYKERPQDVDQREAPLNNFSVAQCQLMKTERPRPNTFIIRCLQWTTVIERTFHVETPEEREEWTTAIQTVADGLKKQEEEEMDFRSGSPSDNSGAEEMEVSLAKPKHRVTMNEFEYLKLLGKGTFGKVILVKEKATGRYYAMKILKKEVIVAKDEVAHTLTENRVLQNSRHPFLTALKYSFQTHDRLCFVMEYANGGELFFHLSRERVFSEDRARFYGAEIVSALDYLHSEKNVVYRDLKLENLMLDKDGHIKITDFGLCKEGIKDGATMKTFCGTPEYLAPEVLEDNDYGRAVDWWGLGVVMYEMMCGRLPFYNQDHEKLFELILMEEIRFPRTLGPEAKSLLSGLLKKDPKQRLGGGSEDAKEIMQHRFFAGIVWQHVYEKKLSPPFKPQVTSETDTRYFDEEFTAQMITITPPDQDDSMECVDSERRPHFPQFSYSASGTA
Sequence of ALK tyrosine kinase receptor (Homo sapiens) (Q9UM73 19-1620 limits assumed): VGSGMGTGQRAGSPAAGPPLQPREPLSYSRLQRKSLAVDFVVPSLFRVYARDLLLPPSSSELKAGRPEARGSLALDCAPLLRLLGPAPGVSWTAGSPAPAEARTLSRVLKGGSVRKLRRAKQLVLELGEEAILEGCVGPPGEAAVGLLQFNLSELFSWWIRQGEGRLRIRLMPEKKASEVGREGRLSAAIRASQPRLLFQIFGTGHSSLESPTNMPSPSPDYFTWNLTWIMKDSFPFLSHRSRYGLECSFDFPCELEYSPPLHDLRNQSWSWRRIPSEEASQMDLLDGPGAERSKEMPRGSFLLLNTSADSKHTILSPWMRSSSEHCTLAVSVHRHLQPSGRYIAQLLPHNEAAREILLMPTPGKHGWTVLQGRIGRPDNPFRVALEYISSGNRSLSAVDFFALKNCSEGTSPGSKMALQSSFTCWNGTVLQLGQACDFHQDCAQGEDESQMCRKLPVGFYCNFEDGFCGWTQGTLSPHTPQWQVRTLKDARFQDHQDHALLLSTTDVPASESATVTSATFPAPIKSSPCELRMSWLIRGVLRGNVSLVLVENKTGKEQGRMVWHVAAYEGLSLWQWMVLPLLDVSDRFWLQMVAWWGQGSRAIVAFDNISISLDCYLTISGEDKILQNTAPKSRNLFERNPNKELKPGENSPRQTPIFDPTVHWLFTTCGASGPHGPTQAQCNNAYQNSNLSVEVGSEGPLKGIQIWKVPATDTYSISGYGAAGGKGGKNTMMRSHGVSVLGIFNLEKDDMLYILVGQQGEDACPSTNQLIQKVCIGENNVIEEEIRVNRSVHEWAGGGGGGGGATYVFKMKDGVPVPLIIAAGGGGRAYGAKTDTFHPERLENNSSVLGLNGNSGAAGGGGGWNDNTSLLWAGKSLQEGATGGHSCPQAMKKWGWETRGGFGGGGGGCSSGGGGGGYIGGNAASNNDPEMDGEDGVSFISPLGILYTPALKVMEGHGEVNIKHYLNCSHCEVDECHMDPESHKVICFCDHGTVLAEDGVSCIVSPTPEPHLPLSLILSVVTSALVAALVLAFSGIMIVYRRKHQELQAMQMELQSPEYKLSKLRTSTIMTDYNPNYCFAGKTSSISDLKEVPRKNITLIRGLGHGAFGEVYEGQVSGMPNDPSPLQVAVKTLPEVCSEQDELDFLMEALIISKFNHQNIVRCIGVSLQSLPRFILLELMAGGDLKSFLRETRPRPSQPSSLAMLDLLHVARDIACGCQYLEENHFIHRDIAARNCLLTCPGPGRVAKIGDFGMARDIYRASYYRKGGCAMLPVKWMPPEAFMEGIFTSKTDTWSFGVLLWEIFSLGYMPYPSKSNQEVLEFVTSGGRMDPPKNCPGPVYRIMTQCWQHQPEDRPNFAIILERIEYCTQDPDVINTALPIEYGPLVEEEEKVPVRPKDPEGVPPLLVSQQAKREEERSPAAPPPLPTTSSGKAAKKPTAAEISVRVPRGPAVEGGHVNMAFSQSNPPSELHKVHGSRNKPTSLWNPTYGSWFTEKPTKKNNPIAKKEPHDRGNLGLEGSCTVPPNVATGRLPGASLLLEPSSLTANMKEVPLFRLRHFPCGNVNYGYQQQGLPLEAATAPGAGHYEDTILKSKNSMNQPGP

Usually pIC50 stands for the IC50 on a negative log10 scale, so that one unit is a factor of ten. A word on the inhibition: it is the share of the control response that was lost under treatment. Consider `O=C(Nc1cc(Sc2ncnc3nc[nH]c23)c(O)c2ccccc12)c1ccccc1[N+](=O)[O-]`, for which the Activity entry with Aorta [1] is “Dose-dependent effect”. The pIC50 is 4.27 with MDA-MB-231; 4.43 in the assay on K562; less than 4.00 with PC-3; less than 4.00 in the assay with MCF7; less than 4.00 in the assay on A549; 4.50 in the assay with HCT-116. For the same molecule, the inhibition at 50 µM with HUVEC [2] is greater than 80%; in the assay on Aorta [4], 96%. Further, the inhibition at 1 µM with Aorta [3] is greater than 70%. For the same molecule, the inhibition result in [5] is “inactive”. Also, the inhibition in assay [6] was 50.7%.

`O=C(Nc1cc(Sc2ncn[nH]2)c(O)c2ccccc12)c1ccccc1[N+](=O)[O-]`: the inhibition in assay [7] was found to be 65.2%; in assay [5] it was 56.8%; in assay [6] it was 85.8%; in assay [10] it was 37.9%. Also, the Activity entry with Aorta [1] was “Dose-dependent effect”. Also, the pIC50 was 4.67 with MDA-MB-231; 4.97 in the assay on K562; 4.28 with PC-3; 5.55 with MCF7; 4.39 in the assay on A549; 4.99 with HCT-116. In the assay with HUVEC [9], the pIC50 was 5.27. The values for the inhibition at 50 µM in the assay on HUVEC [2] and with Aorta [4] were greater than 80% and 95%, respectively. In the assay on Aorta [3], the inhibition at 1 µM is 91%. Also, the inhibition at 10 µM in the assay with HUVEC [8] worked out at 83%.

With `O=C(Nc1cc(Sc2ncn[nH]2)c(O)c2ccccc12)c1ccc(Cl)cc1`, the pIC50 with MDA-MB-231 was 4.59; in the assay with K562, 4.73; in the assay with PC-3 it was 5.26; in the assay with MCF7, less than 4.00; in the assay with A549, 4.38; with HCT-116, 4.36. Also, the pIC50 in the assay on HUVEC [9] is less than 4.00. The inhibition at 50 µM in the assay on HUVEC [2] came out at 65%. The inhibition result (in the assay with Aorta [4]; in assay [5]) was “inactive” each time. Besides, the inhibition entry in the assay with HUVEC [8] is “Active”. In addition, in [6], the inhibition was determined as 50.1%.

In the case of `Cc1nnc(Sc2cc(NC(=O)c3ccc(Cl)cc3)c3ccccc3c2O)s1`, the Activity entry with Aorta [1] is “Dose-dependent effect”. Moreover, the pIC50 is less than 4.00 in the assay with MDA-MB-231, 4.31 in the assay with PC-3 and less than 4.00 in the assay on HCT-116. The inhibition at 10 µM worked out at 23% in the assay with Aorta [11] and 81% in the assay with HUVEC [8]. Further, the inhibition at 50 µM with HUVEC [2] is greater than 80%; in the assay with Aorta [4] it was 91%. Besides, the inhibition at 1 µM in the assay with Aorta [3] turned out to be 18%. The inhibition in assay [5] was determined as 9.25%; in assay [6], 8.48%.

Take `O=C(Nc1cc(Sc2ncn[nH]2)c(O)c2ccccc12)c1cccc(Cl)c1`: the negative logarithm of the IC50 (pIC50) in the assay on MDA-MB-231 was less than 4.00; in the assay with PC-3, 4.07; in the assay with HCT-116, less than 4.00. In the assay with HUVEC [2], the inhibition at 50 µM was greater than 80%. For the same molecule, the inhibition entry in the assay on Aorta [4] was “Active”. The inhibition result in assay [5] is “inactive”. Moreover, the inhibition in assay [6] amounted to 46%.

For the molecule `O=C(/C=C/c1ccccc1)Nc1cc(Sc2ncn[nH]2)c(O)c2ccccc12`, the pIC50 in the assay with MDA-MB-231, in the assay with PC-3 and in the assay with HCT-116 was less than 4.00 throughout. In addition, the inhibition at 50 µM in the assay on HUVEC [2] was greater than 80%. In addition, the inhibition entry in the assay with Aorta [4] is “Active”. For the same molecule, the inhibition result in assay [5] is “inactive”. In addition, the inhibition in assay [6] was 26.1%.

`O=C(Nc1cc(Sc2ncnc3nc[nH]c23)c(O)c2ccccc12)c1ccc(Cl)cc1`: the Activity entry in the assay on Aorta [1] was “Dose-dependent effect”. The pIC50 was 4.64 in the assay on MDA-MB-231; 4.77 in the assay with K562; 4.18 in the assay with PC-3; 4.84 with MCF7; 4.42 in the assay with A549; less than 4.00 in the assay with HCT-116. In the assay with HUVEC [9], this molecule gave a pIC50 of 5.12. In addition, the inhibition at 1 µM in the assay on Aorta [3] was greater than 70%. Further, in the assay with Aorta [4], the inhibition at 50 µM stood at 92%. In addition, the inhibition entry in [5] was “inactive”. In [6], this molecule yielded an inhibition of 21.7%.

Consider `CNC(=O)c1cc(Oc2ccc(NC(=O)Nc3ccc(Cl)c(C(F)(F)F)c3)cc2)ccn1` [SORAFENIB], for which the pIC50 with MDA-MB-231 is 4.84; in the assay with K562, 4.86; in the assay with PC-3, 4.62; in the assay on MCF7 it was 5.13; with A549, 4.90; with HCT-116 it was 5.09. Moreover, the pIC50 with HUVEC [9] was 5.19.
